Assay results as given in ChEMBL document CHEMBL1142961, “Novel selective inhibitors of the zinc plasmodial aminopeptidase PfA-M1 as potential antimalarial agents” (J Med Chem, 2007).

How the values were obtained:
[1] = biological target: T1, Aminopeptidase N (Plasmodium falciparum FcB1/Columbia) (UniProt O96935); assay: Inhibition of Plasmodium falciparum FcB1 M1 aminopeptidase at 10 uM
T1 sequence (whole entry): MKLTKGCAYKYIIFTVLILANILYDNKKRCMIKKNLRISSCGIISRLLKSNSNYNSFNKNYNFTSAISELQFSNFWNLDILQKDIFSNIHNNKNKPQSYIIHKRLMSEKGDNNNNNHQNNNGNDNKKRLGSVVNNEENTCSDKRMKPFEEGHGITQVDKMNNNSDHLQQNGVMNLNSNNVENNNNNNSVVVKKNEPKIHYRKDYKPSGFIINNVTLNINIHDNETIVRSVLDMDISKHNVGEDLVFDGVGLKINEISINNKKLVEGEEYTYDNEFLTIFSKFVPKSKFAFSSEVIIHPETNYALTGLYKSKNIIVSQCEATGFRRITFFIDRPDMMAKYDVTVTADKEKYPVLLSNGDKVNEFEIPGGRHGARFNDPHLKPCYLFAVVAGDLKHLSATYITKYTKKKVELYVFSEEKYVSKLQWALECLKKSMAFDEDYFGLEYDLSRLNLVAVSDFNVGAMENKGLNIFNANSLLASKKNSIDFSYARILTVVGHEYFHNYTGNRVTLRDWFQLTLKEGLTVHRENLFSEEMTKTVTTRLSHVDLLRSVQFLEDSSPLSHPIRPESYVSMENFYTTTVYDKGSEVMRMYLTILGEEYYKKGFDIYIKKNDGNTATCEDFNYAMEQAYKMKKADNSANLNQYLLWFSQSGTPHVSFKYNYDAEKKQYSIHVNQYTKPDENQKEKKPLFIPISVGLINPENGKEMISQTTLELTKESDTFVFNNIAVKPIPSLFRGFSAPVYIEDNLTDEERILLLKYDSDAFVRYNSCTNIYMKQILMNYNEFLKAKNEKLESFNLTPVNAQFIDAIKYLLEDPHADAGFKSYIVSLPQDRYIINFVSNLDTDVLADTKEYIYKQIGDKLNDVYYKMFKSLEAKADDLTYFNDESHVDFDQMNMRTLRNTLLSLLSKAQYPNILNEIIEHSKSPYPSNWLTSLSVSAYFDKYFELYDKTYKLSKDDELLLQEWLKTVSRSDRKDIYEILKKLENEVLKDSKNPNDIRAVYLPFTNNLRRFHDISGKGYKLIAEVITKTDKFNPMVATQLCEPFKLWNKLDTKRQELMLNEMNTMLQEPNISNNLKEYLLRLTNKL
In short: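 Native enzyme purified from P. falciparum FcB1, diluted 10-fold in 25 mM Tris-HCl pH 7.4. Preincubated with inhibitor for 10 min at room temperature, then Leu-pNA substrate added (0.3 mM stock, Km 0.099 mM). Kinetics followed at 405 nm at room temperature. Initial velocities normalized to a no-inhibitor control. Single-point screen at 10 µM; IC50 from velocity versus inhibitor concentration curves. Bestatin used as reference.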

[2] = biological target: T2, Aminopeptidase N (Sus scrofa) (UniProt P15145); assay: Inhibition of pig kidney microsomal APN at 10 uM
T2 sequence (whole entry): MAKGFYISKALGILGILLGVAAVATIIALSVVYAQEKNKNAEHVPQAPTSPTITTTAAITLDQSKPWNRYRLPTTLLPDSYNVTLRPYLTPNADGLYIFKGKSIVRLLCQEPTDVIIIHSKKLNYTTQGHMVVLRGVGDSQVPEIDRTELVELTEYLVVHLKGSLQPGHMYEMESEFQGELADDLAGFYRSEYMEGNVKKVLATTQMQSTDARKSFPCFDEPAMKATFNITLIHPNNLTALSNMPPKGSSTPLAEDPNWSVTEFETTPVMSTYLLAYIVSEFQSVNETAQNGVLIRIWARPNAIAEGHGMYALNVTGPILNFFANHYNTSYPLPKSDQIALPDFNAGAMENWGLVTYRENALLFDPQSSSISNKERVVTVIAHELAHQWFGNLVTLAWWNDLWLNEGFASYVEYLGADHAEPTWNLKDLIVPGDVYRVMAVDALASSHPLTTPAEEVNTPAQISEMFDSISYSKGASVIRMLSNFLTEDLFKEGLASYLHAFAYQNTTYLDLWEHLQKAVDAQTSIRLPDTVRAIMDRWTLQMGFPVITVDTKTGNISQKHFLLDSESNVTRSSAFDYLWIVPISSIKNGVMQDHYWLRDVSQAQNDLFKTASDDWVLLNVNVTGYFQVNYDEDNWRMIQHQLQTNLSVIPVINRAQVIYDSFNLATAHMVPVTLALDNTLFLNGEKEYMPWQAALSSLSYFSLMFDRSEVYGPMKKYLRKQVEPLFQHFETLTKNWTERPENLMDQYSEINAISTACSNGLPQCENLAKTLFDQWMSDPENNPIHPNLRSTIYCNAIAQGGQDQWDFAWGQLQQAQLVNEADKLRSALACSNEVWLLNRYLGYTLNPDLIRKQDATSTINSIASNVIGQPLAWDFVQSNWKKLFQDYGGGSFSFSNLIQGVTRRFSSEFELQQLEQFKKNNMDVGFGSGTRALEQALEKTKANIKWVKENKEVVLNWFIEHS
In short: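 Porcine kidney microsomal APN (ammonium sulfate suspension) diluted 600-fold in 25 mM Tris-HCl pH 7.4. Preincubated with inhibitor for 10 min at room temperature, then Leu-pNA added (0.3 mM stock). Hydrolysis followed at 405 nm at room temperature. Rates normalized to a no-inhibitor control. Single point at 10 µM; IC50 from concentration-velocity curves. Bestatin used as reference.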

SMILES	inhibition [1] [%]	inhibition [2] [%]
Cc1ccccc1CNC(=O)C(N)C(=O)NO (centres undefined)	9	23
O=C(NO)C(Cc1cccc(Oc2ccccc2)c1)C(=O)N(CCc1ccccc1)Cc1ccccc1 (centres undefined)	38	67
CN(CCCNC(=O)C(Cc1ccccc1)C(=O)NO)c1ccccc1 (centres undefined)	67	46
O=C(NO)C(Cc1cccc(Oc2ccccc2)c1)C(=O)N1CCN(Cc2ccc3c(c2)OCO3)CC1 (centres undefined)	97	31
CC(C)CC(C(=O)NO)C(=O)N1CCN(c2ccccc2)CC1 (centres undefined)	38	103
NC(C(=O)NO)C(=O)N1CCN(C(c2ccccc2)c2ccccc2)CC1 (centres undefined)	-5	10
CN(CCCCc1ccccc1)C(=O)C(Cc1cccc(Oc2ccccc2)c1)C(=O)NO (centres undefined)	80	95
CN(CCCNC(=O)CC(=O)NO)c1ccccc1	22	32
O=C(NO)C(Cc1cccc(Oc2ccccc2)c1)C(=O)NC1CCN(Cc2ccccc2)CC1 (centres undefined)	5	72
O=C(NO)C(Cc1cccc(Oc2ccccc2)c1)C(=O)NCCc1ccccc1 (centres undefined)	98	88
O=C(CC(=O)NCCc1ccccn1)NO	-2	16
O=C(CC(=O)N(CCc1ccccc1)Cc1ccccc1)NO	5	32
CN(Cc1ccccc1)C(=O)CC(=O)NO	-4	9
NC(C(=O)NO)C(=O)NCCCc1ccccc1 (centres undefined)	64	8
O=C(CC(=O)NCc1ccc(Cl)cc1)NO	10	13
Cc1ccccc1CNC(=O)C(CC(C)C)C(=O)NO (centres undefined)	88	98
CC(C)CC(C(=O)NO)C(=O)NCCNc1cccc2ccccc12 (centres undefined)	42	93
NC(C(=O)NO)C(=O)NCc1ccc(F)cc1 (centres undefined)	9	18
O=C(NO)C(Cc1ccccc1)C(=O)N1CCC2(CC1)C(=O)NCN2c1ccccc1 (centres undefined)	40	22

SMILES	inhibition [1] [%]	inhibition [2] [%]
O=C(CC(=O)NCCCCc1ccccc1)NO	19	36
O=C(CC(=O)N1CCN(Cc2ccccc2)CC1)NO	8	23
CN(Cc1ccccc1)C(=O)C(Cc1ccccc1)C(=O)NO (centres undefined)	45	36
O=C(NO)C(Cc1ccccc1)C(=O)N1CCC2(CCNc3ccccc3O2)CC1 (centres undefined)	7	32
O=C(NO)C(Cc1cccc(Oc2ccccc2)c1)C(=O)N1CCC2(CCNc3ccccc3O2)CC1 (centres undefined)	48	81
CC(C)CC(C(=O)NO)C(=O)N1CCC(n2c(=O)[nH]c3ccccc32)CC1 (centres undefined)	15	54
O=C(NO)C(Cc1ccccc1)C(=O)N1CCC(n2c(=O)[nH]c3ccccc32)CC1 (centres undefined)	-1	56
CN(CCCNC(=O)C(N)C(=O)NO)c1ccccc1 (centres undefined)	3	18
NC(C(=O)NO)C(=O)N1CCC2(CC1)C(=O)NCN2c1ccccc1 (centres undefined)	-6	43
O=C(CC(=O)NCc1cccc(Oc2ccccc2)c1)NO	44	55
CC(C)CC(C(=O)NO)C(=O)NCc1ccc(C(F)(F)F)cc1 (centres undefined)	24	45
O=C(CC(=O)NCc1ccccc1)NO	2	19
NC(C(=O)NO)C(=O)N1CCN(Cc2ccc3c(c2)OCO3)CC1 (centres undefined)	-3	23
O=C(NO)C(Cc1cccc(Oc2ccccc2)c1)C(=O)NCCC(c1ccccc1)c1ccccc1 (centres undefined)	50	59
O=C(NO)C(Cc1ccccc1)C(=O)NCc1ccc(C(F)(F)F)cc1 (centres undefined)	67	75
O=C(CC(=O)NCCNc1cccc2ccccc12)NO	0	14
O=C(CC(=O)NCc1cccnc1)NO	3	18
CC(C)CN(CCCCc1ccccc1)C(=O)CC(=O)NO	22	45
CC(C)CN(CCCCc1ccccc1)C(=O)C(Cc1cccc(Oc2ccccc2)c1)C(=O)NO (centres undefined)	36	52

SMILES	inhibition [1] [%]	inhibition [2] [%]
CC(C)CC(C(=O)NO)C(=O)N1CCN(Cc2ccccc2)CC1 (centres undefined)	29	28
O=C(NO)C(Cc1cccc(Oc2ccccc2)c1)C(=O)N1CCC(n2c(=O)[nH]c3ccccc32)CC1 (centres undefined)	74	76
NC(C(=O)NO)C(=O)NCc1ccc(C(F)(F)F)cc1 (centres undefined)	6	55
O=C(NO)C(Cc1ccccc1)C(=O)N1CCN(C(c2ccccc2)c2ccccc2)CC1 (centres undefined)	0	14
CC(C)CC(C(=O)NO)C(=O)NCCCN(C)c1ccccc1 (centres undefined)	66	81
O=C(CC(=O)N1CCc2ccccc2C1)NO	-3	19
O=C(NO)C(Cc1ccccc1)C(=O)N1CCN(c2ccccc2)CC1 (centres undefined)	20	46
CC(C)CC(C(=O)NO)C(=O)N(CCc1ccccc1)Cc1ccccc1 (centres undefined)	42	105
O=C(CC(=O)NCCCc1ccccc1)NO	2	15
CN(CCCCc1ccccc1)C(=O)C(N)C(=O)NO (centres undefined)	12	10
NC(C(=O)NO)C(=O)NCCNc1cccc2ccccc12 (centres undefined)	2	16
CC(C)CC(C(=O)NO)C(=O)NCCc1ccccn1 (centres undefined)	30	86
CC(C)CC(C(=O)NO)C(=O)NCCC(c1ccccc1)c1ccccc1 (centres undefined)	76	102
NC(C(=O)NO)C(=O)NCCCCc1ccccc1 (centres undefined)	56	42
NC(C(=O)NO)C(=O)NCc1ccccc1 (centres undefined)	10	77
COc1cccc(CC(C(=O)NO)C(=O)NCc2cccc(Oc3ccccc3)c2)c1 (centres undefined)	68	69
O=C(CC(=O)N[C@H]1CCN(Cc2ccccc2)C1)NO	-3	19
CC(C)CN(CCCCc1ccccc1)C(=O)C(N)C(=O)NO (centres undefined)	37	-1
O=C(NO)C(Cc1ccccc1)C(=O)NCc1cccnc1 (centres undefined)	-6	15
